From ChEMBL document CHEMBL1123261, “Comparative antiaggregatory activity in human platelets of a benzopyranone aci-reductone, clofibric acid, and a 2,3-dihydrobenzofuran analogue” (J Med Chem, 1986) come the findings set out here.

Format in all cases: functional, organism-based
The species entered for experiment [1] is Homo sapiens. The experiment can be described thus: Compound was tested for the inhibitory activity against human platelet aggregation by adenosine -Diphosphate (ADP (1-5 uM)). The essentials: (§1)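 Human platelet-rich plasma, count adjusted to 3 × 10^8/mL. Turbidometric (Born) aggregometry. Inhibitor added 1 min before inducer, which was used at the minimum level giving maximal aggregation. IC50 taken from change in light-transmittance amplitude after 6 min for ADP (secondary aggregation only) and 4 min for AA and U46619. U46619 samples contained aspirin 1 mM. Mean ± SEM, three to nine donors.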

The species entered for experiment [2] is Homo sapiens. Nature of the experiment: Compound was tested for the inhibitory activity against human platelet aggregation by U46,619 (0.3 uM) + Aspirin (ASA, 1 mM). The essentials:
as §1

The species named for experiment [3] is Homo sapiens. Nature of the experiment: Compound was tested for the inhibitory activity against serotonin secretion by adenosine -Diphosphate (ADP (1-5 uM)). The essentials: (§2)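 Human platelet-rich plasma (3 × 10^8/mL) prelabeled with [14C]serotonin. Inhibitor added 1 min before the inducer: ADP 1–5 μM, AA 0.2–1 mM, or U46619 0.3 μM with aspirin 1 mM. Dense-granule secretion measured as release of radioactivity. Mean IC50 ± SEM, three to nine donors.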

The species named for experiment [4] is Homo sapiens. The experiment can be described thus: Compound was tested for the inhibitory activity against human platelet aggregation by arachidonic acid (AA (0.1-1 mM)). Particulars: in the assay text read “AA (0.2-1 mM)” for “AA (0.1-1 mM)”. The procedure, abridged: as §1
Experiment [5] is filed under the species Homo sapiens. The experiment can be described thus: Compound was tested for the inhibitory activity against serotonin secretion by arachidonic acid (AA (0.1-1 mM)). The note with it: in the assay text read “AA (0.2-1 mM)” for “AA (0.1-1 mM)”. The procedure, abridged:
as §2

The species named for experiment [6] is Homo sapiens. Nature of the experiment: Compound was tested for the inhibitory activity against serotonin secretion by U-46,619 (0.3 uM) + Aspirin (ASA, 1 mM). The procedure, abridged:
as §2

For experiment [7], the species on record is Homo sapiens. Nature of the experiment: Compound was tested for the inhibitory activity against serotonin secretion by adenosine -Diphosphate (ADP (1-5 uM)). The procedure, abridged: as §2

pIC50: −log10 of the molar value.

Turning to `O=c1c(O)c(O)oc2ccc(Cl)cc12`, the pIC50 is 3.44 in the experiment filed under Homo sapiens [1]; 2.82 in the experiment listed under Homo sapiens [2]; 3.33 in the experiment listed under Homo sapiens [3]; 3.13 in the experiment filed under Homo sapiens [4]; 3.09 in the experiment listed under Homo sapiens [5]; 2.62 in the experiment listed under Homo sapiens [6].

For the compound `O=C(O)C1Cc2cc(Cl)ccc2O1` (stereo not given), the pIC50 in the experiment filed under Homo sapiens [1] is 3.27; in the experiment filed under Homo sapiens [2] it was 2.83; in the experiment listed under Homo sapiens [4], 3.07; in the experiment filed under Homo sapiens [5], 3.00; in the experiment listed under Homo sapiens [7], 3.38; in the experiment filed under Homo sapiens [6], 2.84.

Turning to `CC(C)(Oc1ccc(Cl)cc1)C(=O)O` [CLOFIBRIC ACID], the pIC50 was < 2.40 in the experiment listed under Homo sapiens [2], < 2.51 in the experiment filed under Homo sapiens [4] and < 2.46 in the experiment filed under Homo sapiens [5].
